Measured values taken from ChEMBL document CHEMBL1133006, “Synthesis and evaluation of several new (2-chloroethyl)nitrosocarbamates as potential anticancer agents” (J Med Chem, 2000).
Converted amounts (≈) assume the structure as drawn.

How the values were obtained:
[1] = test system: NCI-H23; test: In vitro cytotoxicity was evaluated against lung NCI-H23 cells; type: functional, cell-based; conditions: Homo sapiens
Procedure, shortened: (§1)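 Cells dispersed with trypsin/EDTA, suspended at 5 × 10⁴/mL and seeded in 96-well plates. Compounds dissolved in 100% DMSO, diluted in complete medium and added in 100-µL samples, eight replicate wells per concentration. Controls were mock, vehicle (DMSO in medium) and doxorubicin 200 µM. Incubation 72 h, read by XTT or neutral red uptake, IC₅₀ calculated in µM.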

[2] = test system: SNB-7; test: In vitro cytotoxicity was evaluated againstCNS SNB-7 cells; type: functional, cell-based; conditions: Homo sapiens; procedure, shortened: as §1
[3] = test system: SK-MEL-28; test: In vitro cytotoxicity was evaluated against melanoma SK-MEL-28 cells; […]; type: functional, cell-based; conditions: Homo sapiens; procedure, shortened: as §1
[4] = test system: DLD-1 (Homo sapiens); test: In vitro cytotoxicity was evaluated against colon DLD-1 cells
[5] = test system: CAKI-1 (Homo sapiens); test: In vitro cytotoxicity was evaluated against renal CAKI-1 cells; […]
[6] = organism: Mus sp.; test: Difference in the median of times poststaging for tumors of the treated (T) groups to double in mass twice compared to the median of the control (C) group; type: functional
Procedure, shortened: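 M5076 sarcoma, 5 × 10⁶ cells implanted sc in B6C3F₁ mice (implantation = day 0). Compound given ip on days 10-14 at optimal dosage (≤LD10). T-C is the difference in median time after staging for treated versus control tumors to double in mass twice, in days.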

[7] = test system: Mus sp.; test: Antitumor activity against subcutaneously implanted M5076 murine sarcoma in B6C3F1 mice (5x10E6) at 12.5 mg/kg on day 10 to 14, expressed tumor-free surv/total; 0/5; type: functional; conditions: route subcutaneous
Procedure, shortened: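 B6C3F1 mice got 5 × 10⁶ M5076 sarcoma cells sc (implant day = day 0). Drug was given ip at 12.5 mg/kg/dose on days 10-14, 5 mice per group. Tumor-free survivors/total were recorded. T-C was the difference in median time after staging for tumors to double in mass twice, treated versus control.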

[8] = test system: P388; test: Antitumor activity was measured by % increase in life span (ILS) of CD2F1 mice implanted with P388 murine leukemia cell at a dose of 25 mg/kg; type: functional, Mus sp.; conditions: Mus musculus
[9] = test system: P388; test: Antitumor activity measured by % increase in life span (ILS) of CD2F1 mice implanted with murine leukemia cells expressed as net log cell kill; type: functional, Mus sp.
[10] = test system: P388; test: Antitumor activity against intraperitoneally implanted P388 murine leukemia in CD2F1 mice with 10E6 at 25 mg/kg on day 1, expressed tumor-free surv/total;0/5; type: functional, Mus sp.; conditions: route intraperitoneal
[11] = test system: SNB-7; test: In vitro cytotoxicity was evaluated againstCNS SNB-7 cells; 3 x 10E1; type: functional, cell-based; conditions: Homo sapiens; procedure, shortened: as §1
[12] = test system: DLD-1 (Homo sapiens); test: In vitro cytotoxicity was evaluated against colon DLD-1 cells; 2 x 10E1
[13] = test system: CAKI-1 (Homo sapiens); test: In vitro cytotoxicity was evaluated against renal CAKI-1 cells; 2 x 10E1
[14] = test system: SK-MEL-28 (Homo sapiens); test: In vitro cytotoxicity was evaluated against melanoma SK-MEL-28 cells; 1 x 10e1; 1 x 10E1
[15] = test system: DLD-1; test: In vitro cytotoxicity was evaluated against colon DLD-1 cells; 4 x 10E1; type: functional, cell-based; conditions: Homo sapiens; procedure, shortened: as §1
[16] = test system: CAKI-1 (Homo sapiens); test: In vitro cytotoxicity was evaluated against renal CAKI-1 cells
[17] = test system: SK-MEL-28 (Homo sapiens); test: In vitro cytotoxicity was evaluated against melanoma SK-MEL-28 cells; 3 x 10E1
[18] = test system: NCI-H23; test: In vitro cytotoxicity was evaluated against lung NCI-H23 cells; 1 x 10E1; type: functional, cell-based; conditions: Homo sapiens; procedure, shortened: as §1
[19] = test system: DLD-1 (Homo sapiens); test: In vitro cytotoxicity was evaluated against colon DLD-1 cells; 1 x 10E1
[20] = test system: CAKI-1 (Homo sapiens); test: In vitro cytotoxicity was evaluated against renal CAKI-1 cells; 3 x 10E1
[21] = test system: SK-MEL-28 (Homo sapiens); test: In vitro cytotoxicity was evaluated against melanoma SK-MEL-28 cells; 2 x 10E1
[22] = test system: NCI-H23; test: In vitro cytotoxicity was evaluated against lung NCI-H23 cells; 3 x 10E1; type: functional, cell-based; conditions: Homo sapiens; procedure, shortened: as §1
[23] = test system: DLD-1 (Homo sapiens); test: In vitro cytotoxicity was evaluated against colon DLD-1 cells; 3 x 10E1
[24] = test system: SK-MEL-28 (Homo sapiens); test: In vitro cytotoxicity was evaluated against melanoma SK-MEL-28 cells
[25] = test system: CAKI-1; test: In vitro cytotoxicity was evaluated against renal CAKI-1 cells; 3 x 10E1; type: functional, cell-based; conditions: Homo sapiens; procedure, shortened: as §1
[26] = test system: DLD-1; test: In vitro cytotoxicity was evaluated against colon DLD-1 cells; 2 x 10E1; type: functional, cell-based; conditions: Homo sapiens; procedure, shortened: as §1
[27] = test system: SK-MEL-28; test: In vitro cytotoxicity was evaluated against melanoma SK-MEL-28 cells; 1 x 10E1; type: functional, cell-based; conditions: Homo sapiens; procedure, shortened: as §1
[28] = test system: SNB-7; test: In vitro cytotoxicity was evaluated againstCNS SNB-7 cells; 1 x 10E1; type: functional, cell-based; conditions: Homo sapiens; procedure, shortened: as §1

Q: How did the IC50 [1] turn out when O=NN(CCCl)C(=O)OCc1ccccc1[N+](=O)[O-] was run?
A: 3 µg/mL (≈ 10.4 µM)

Q: What about the IC50 [2] of the same compound?
A: 1 µg/mL (≈ 3.48 µM)

Q: And the IC50 [3]?
A: 40 µg/mL (≈ 139 µM)

Q: What about the IC50 [4] of the same compound?
A: 6 µg/mL

Q: What about the IC50 [5] of the same compound?
A: 40 µg/mL (≈ 139 µM)

Q: Which results are given for CC(=O)Oc1ccc(COC(=O)N(CCCl)N=O)cc1?
A: T-C [6]: 3; Survivial / total [7]: 0; IC50 [1]: 6 µg/mL (≈ 20 µM); ILS at 25 mg/kg [8]: 4%; Net log cell kill [9]: -0.3; Survivial / total [10]: 0; IC50 [11]: 30 µg/mL (≈ 99.8 µM); IC50 [12]: 20 µg/mL (≈ 66.5 µM); IC50 [13]: 20 µg/mL (≈ 66.5 µM); IC50 [14]: 10 µg/mL (≈ 33.3 µM)

Q: How did the IC50 [15] turn out when O=NN(CCCl)C(=O)Oc1cncnc1 was run?
A: 40 µg/mL (≈ 173 µM)

Q: And the IC50 [1]?
A: 2 µg/mL (≈ 8.67 µM)

Q: And the IC50 [2]?
A: 6 µg/mL (≈ 26 µM)

Q: And the IC50 [16]?
A: 6 µg/mL

Q: What about the IC50 [17] of the same compound?
A: 30 µg/mL (≈ 130 µM)

Q: With CC(=O)Oc1ccccc1COC(=O)N(CCCl)N=O as the compound, how does the IC50 [2] read?
A: 6 µg/mL (≈ 20 µM)

Q: And the IC50 [18]?
A: 10 µg/mL

Q: What about the IC50 [19] of the same compound?
A: 10 µg/mL (≈ 33.3 µM)

Q: What about the IC50 [20] of the same compound?
A: 30 µg/mL (≈ 99.8 µM)

Q: What about the IC50 [21] of the same compound?
A: 20 µg/mL (≈ 66.5 µM)

Q: With O=NN(CCCl)C(=O)Oc1cccnc1 as the compound, how does the IC50 [22] read?
A: > 30 µg/mL

Q: What about the IC50 [11] of the same compound?
A: > 30 µg/mL

Q: And the IC50 [23]?
A: > 30 µg/mL

Q: What about the IC50 [20] of the same compound?
A: > 30 µg/mL

Q: What about the IC50 [17] of the same compound?
A: > 30 µg/mL

Q: O=NN(CCCl)C(=O)OCc1ccc([N+](=O)[O-])cc1 was tested. Which IC50 [1] did it give?
A: 1 µg/mL (≈ 3.48 µM)

Q: What about the IC50 [2] of the same compound?
A: 1 µg/mL (≈ 3.48 µM)

Q: What about the IC50 [4] of the same compound?
A: 5 µg/mL

Q: What about the IC50 [16] of the same compound?
A: 3 µg/mL

Q: And the IC50 [24]?
A: 1 µg/mL

Q: Which results are given for CC(=O)OCC1OC(OC(=O)N(CCCl)N=O)C(OC(C)=O)C(OC(C)=O)C1OC(C)=O (stereo not given)?
A: IC50 [25]: > 30 µg/mL; IC50 [26]: 20 µg/mL (≈ 41.4 µM); IC50 [1]: 3 µg/mL (≈ 6.21 µM); IC50 [27]: 10 µg/mL (≈ 20.7 µM); IC50 [28]: 10 µg/mL

Q: Which IC50 ([28]; read-out: IC50) does the source give for Nc1ccn([C@@H]2O[C@H](CO)[C@@H](O)[C@@H]2O)c(=O)n1 [CYTARABINE] here?
A: 1 µM

Q: What about the IC50 ([18]; read-out: IC50) of the same compound?
A: 1 µM

Q: What about the IC50 [4] of the same compound?
A: > 5 µM

Q: And the IC50 [16]?
A: > 5 µM

Q: What about the IC50 [24] of the same compound?
A: 1 µM
